Experiment [1] relates to Nakaseomyces glabratus. Description: Antimicrobial activity against Candida glabrata TG162 containing calcineurin deltacnb1 mutant at 1 mg/ml after 48 hrs. The class given is functional, organism-based. The method in brief:
(§1)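 Spot assay: serial 10-fold dilutions of log-phase cells spotted on minimal-medium plates containing micafungin, Congo red or calcofluor white. Plates incubated 48 h at 30°C; each test repeated at least three times.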

Experiment [2] deals with Nakaseomyces glabratus. Description: Antimicrobial activity against Candida glabrata TG172 containing deltacrz1 mutant at 1 mg/ml after 48 hrs. The class given is functional, organism-based. The method, boiled down: as §1
Experiment [3] relates to Nakaseomyces glabratus. Description: Antimicrobial activity against Candida glabrata TG172 containing deltacrz1 mutant at 0.8 mg/ml after 48 hrs. Format: functional, organism-based. The method in brief: as §1
In experiment [4] the test system is Nakaseomyces glabratus. Description: Antimicrobial activity against Candida glabrata TG162 containing calcineurin deltacnb1 mutant at 0.8 mg/ml after 48 hrs. The class given is functional, organism-based. The method, boiled down: as §1
For experiment [5], the system named is Nakaseomyces glabratus. The experiment is described as follows: Fungicidal activity against deltacrz1 mutant containing Candida glabrata TG173 complemented with CRZ1 gene at 0.03 ug/ml after 24 hrs by colorimetric microdilution method. Format: functional, organism-based. The method, boiled down: (§2)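 Log-phase cells at 2.5 × 10^3 CFU/ml in minimal medium, with or without micafungin (dissolved in distilled water). OD600 read after 24 h. Percent absorbance at 0.03 μg/ml relative to drug-free culture; mean and SD of three independent experiments.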
For orientation: Dilution methods test growth across graded concentrations, often in twofold steps.

The test system of experiment [6] is Nakaseomyces glabratus. The experiment is described as follows: Fungicidal activity against Candida glabrata TG162 containing calcineurin deltacnb1 mutant at 0.03 ug/ml after 24 hrs by colorimetric microdilution method. The class given is functional, organism-based. The method, boiled down:
as §2

Experiment [7] concerns Nakaseomyces glabratus. The experiment is described as follows: Fungicidal activity against Candida glabrata TG172 containing deltacrz1 mutant at 0.03 ug/ml after 24 hrs by colorimetric microdilution method. Format: functional, organism-based. The method in brief:
as §2

The test system of experiment [8] is Nakaseomyces glabratus. The experiment is described as follows: Fungicidal activity against calcineurin deltacnb1 mutant containing Candida glabrata TG163 complemented with CNB1 gene at 0.03 ug/ml after 24 hrs by colorimetric microdilution method. Format: functional, organism-based. The method, boiled down:
as §2

For experiment [9], the system named is Nakaseomyces glabratus. Description: Fungistatic activity against wild type Candida glabrata TG11 at 0.03 ug/ml after 24 hrs by colorimetric microdilution method. The class given is functional, organism-based.
Experiment [10] has as its system Nakaseomyces glabratus. The experiment is described as follows: Antimicrobial activity against wild type Candida glabrata TG11 by colorimetric microdilution method. Format: functional. The method in brief:
(§3)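 MIC by commercially prepared colorimetric broth microdilution panel; agents tested were fluconazole, miconazole, itraconazole, voriconazole and amphotericin B.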

The subject of experiment [11] is Nakaseomyces glabratus. The experiment is described as follows: Antimicrobial activity against Candida glabrata TG172 containing deltacrz1 mutant by colorimetric microdilution method. The class given is functional. The method in brief:
as §3

Experiment [12] relates to Nakaseomyces glabratus. The experiment is described as follows: Antimicrobial activity against deltacrz1 mutant containing Candida glabrata TG173 complemented with CRZ1 gene by colorimetric microdilution method. The class given is functional. The method in brief:
as §3

Experiment [13] has as its system Nakaseomyces glabratus. The experiment is described as follows: Antimicrobial activity against Candida glabrata TG162 containing calcineurin deltacnb1 mutant by colorimetric microdilution method. The class given is functional. The method in brief: as §3
Experiment [14] relates to Nakaseomyces glabratus. The experiment is described as follows: Antimicrobial activity against calcineurin deltacnb1 mutant containing Candida glabrata TG163 complemented with CNB1 gene by colorimetric microdilution method. The class given is functional. The method, boiled down: as §3
The subject of experiment [15] is Nakaseomyces glabratus. Description: Antimicrobial activity against deltacrz1 mutant containing Candida glabrata TG173 complemented with CRZ1 gene assessed as reduction in […] cell viability by time kill study. Format: functional, organism-based. The method, boiled down: (§4)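 Time-kill: log-phase cells at 5 × 10^5 CFU/ml in minimal medium with agitation, with or without fluconazole at several concentrations. Total cells counted by hemocytometer, viable cells by plating dilutions on YPD. Read-out is percent viability; mean and SD of three independent experiments.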

Experiment [16] concerns Nakaseomyces glabratus. Description: Fungicidal activity against Candida glabrata TG162 containing calcineurin deltacnb1 mutant assessed as reduction in […] cell viability by time kill study. The class given is functional, organism-based. The method in brief:
as §4

The test system of experiment [17] is Nakaseomyces glabratus. The experiment is described as follows: Antimicrobial activity against Candida glabrata TG172 containing deltacrz1 mutant assessed as reduction in […] cell viability by time kill study. The class given is functional, organism-based. The method, boiled down:
as §4

Experiment [18] deals with Nakaseomyces glabratus. Description: Fungistatic activity against calcineurin deltacnb1 mutant containing Candida glabrata TG163 complemented with CNB1 gene assessed as reduction in […] cell viability by time kill study. The class given is functional, organism-based. The method, boiled down: as §4
Experiment [19] relates to Nakaseomyces glabratus. The experiment is described as follows: Fungistatic activity against wild type Candida glabrata TG11 assessed as reduction in […] cell viability by time kill study. Format: functional, organism-based. The method in brief: as §4

The term MIC denotes the lowest concentration that inhibits growth of the organism.

Molecules are shown by their SMILES. Converted amounts (≈) assume the structure as drawn. The source made the active and inactive calls. No cut-off for these calls is given here. Starred links: 1 amine or outer side, 2 acyl side, 3 side chain; linkers in the order of their positions; H or OH if unused. Positions of bridges follow the written chain, without caps; N, C: chain ends. Non-standard residues stand in square brackets, D forms with d. Residues, ends and D or L forms follow the SMILES beside them. *: point of attachment. hTyr(3S-OH,4S-OH,3'-OSO3H) = N[C@H](C(=O)O)[C@H](O)[C@@H](O)c1ccc(O)c(OS(=O)(=O)O)c1; Orn(4R-OH,5R-OH) = O=C([C@H](C[C@@H](O)[C@@H](O)N[*:3])N[*:1])[*:2]; Pro(3S-OH,4S-Me) = C[C@H]1CN[C@H](C(=O)O)[C@H]1O; X1 = CCCCCOc1ccc(-c2cc(-c3ccc(C(=O)*)cc3)no2)cc1; Gln(3R-OH) = NC(=O)C[C@@H](O)[C@H](N)C(=O)O; Hyp = O=C(O)[C@@H]1C[C@@H](O)CN1

On to `Nc1c(/N=N/c2ccc(-c3ccc(/N=N/c4cc(S(=O)(=O)O)c5ccccc5c4N)cc3)cc2)cc(S(=O)(=O)O)c2ccccc12`, for which the “growth inhibition (GI)” value in the experiment with Nakaseomyces glabratus [1] and in the experiment with Nakaseomyces glabratus [2] was “Active” throughout.
Regarding `O=S(=O)(O)c1cc(Nc2nc(Nc3ccccc3)nc(N(CCO)CCO)n2)ccc1/C=C/c1ccc(Nc2nc(Nc3ccccc3)nc(N(CCO)CCO)n2)cc1S(=O)(=O)O`, the “growth inhibition (GI)” value with Nakaseomyces glabratus [3] is “inactive”. The “growth inhibition (GI)” value in the experiment with Nakaseomyces glabratus [4] was “Active”.
As for `CCCCCOc1ccc(-c2cc(-c3ccc(C(=O)N[C@H]4C[C@@H](O)[C@@H](O)NC(=O)[C@@H]5[C@@H](O)[C@@H](C)CN5C(=O)[C@H]([C@H](O)CC(N)=O)NC(=O)[C@H]([C@H](O)[C@@H](O)c5ccc(O)c(OS(=O)(=O)O)c5)NC(=O)[C@@H]5C[C@@H](O)CN5C(=O)[C@H]([C@@H](C)O)NC4=O)cc3)no2)cc1` (X1-[Orn(4R-OH,5R-OH)]T[Hyp][hTyr(3S-OH,4S-OH,3'-OSO3H)][Gln(3R-OH)][Pro(3S-OH,4S-Me)]; lactam 1-C), the “growth inhibition (GI)” value in the experiment on Nakaseomyces glabratus [5] and with Nakaseomyces glabratus [8] was “inactive” throughout. The “growth inhibition (GI)” value with Nakaseomyces glabratus [6], with Nakaseomyces glabratus [7] and in the experiment on Nakaseomyces glabratus [9] was “Active” throughout.
In the case of `C[C@@H]1[C@H](O)[C@@H](C)/C=C/C=C/C=C/C=C/C=C/C=C/C=C/[C@H](O[C@@H]2O[C@H](C)[C@@H](O)[C@H](N)[C@@H]2O)C[C@@H]2O[C@](O)(C[C@@H](O)C[C@@H](O)[C@H](O)CC[C@@H](O)C[C@@H](O)CC(=O)O[C@H]1C)C[C@H](O)[C@H]2C(=O)O` [AMPHOTERICIN B], the minimum inhibitory concentration (MIC) against Nakaseomyces glabratus [10], in the experiment on Nakaseomyces glabratus [11], in the experiment on Nakaseomyces glabratus [12], in the experiment with Nakaseomyces glabratus [13] and in the experiment on Nakaseomyces glabratus [14] was 0.5 µg/mL (≈ 0.541 µM) in each case.
On to `OC(Cn1cncn1)(Cn1cncn1)c1ccc(F)cc1F` [FLUCONAZOLE], for which the “growth inhibition (GI)” value in the experiment with Nakaseomyces glabratus [15] and with Nakaseomyces glabratus [17] was “inactive” in each case. Moreover, the “growth inhibition (GI)” value with Nakaseomyces glabratus [16], with Nakaseomyces glabratus [18] and in the experiment on Nakaseomyces glabratus [19] was “Active” throughout. Also, the minimum inhibitory concentration (MIC) in the experiment on Nakaseomyces glabratus [10] was found to be 16 µg/mL (≈ 52.2 µM); against Nakaseomyces glabratus [11], 32 µg/mL (≈ 104 µM); against Nakaseomyces glabratus [12], 16 µg/mL (≈ 52.2 µM); with Nakaseomyces glabratus [13], 4 µg/mL (≈ 13.1 µM); in the experiment with Nakaseomyces glabratus [14], 16 µg/mL (≈ 52.2 µM).
`CCC(C)n1ncn(-c2ccc(N3CCN(c4ccc(OCC5COC(Cn6cncn6)(c6ccc(Cl)cc6Cl)O5)cc4)CC3)cc2)c1=O` (centres undefined) [ITRACONAZOLE]: the MIC came out at 2 µg/mL (≈ 2.83 µM) against Nakaseomyces glabratus [10]; 1 µg/mL (≈ 1.42 µM) in the experiment on Nakaseomyces glabratus [11]; 1 µg/mL (≈ 1.42 µM) with Nakaseomyces glabratus [12]; 0.5 µg/mL (≈ 0.709 µM) in the experiment with Nakaseomyces glabratus [13]; 2 µg/mL (≈ 2.83 µM) with Nakaseomyces glabratus [14].
With `Clc1ccc(COC(Cn2ccnc2)c2ccc(Cl)cc2Cl)c(Cl)c1` (centres undefined) [MICONAZOLE], the MIC with Nakaseomyces glabratus [10] was 0.5 µg/mL (≈ 1.2 µM); against Nakaseomyces glabratus [11], 1 µg/mL (≈ 2.4 µM); against Nakaseomyces glabratus [12], 0.5 µg/mL (≈ 1.2 µM); in the experiment on Nakaseomyces glabratus [13], 0.125 µg/mL (≈ 0.3 µM); with Nakaseomyces glabratus [14], 0.5 µg/mL (≈ 1.2 µM).
For `C[C@@H](c1ncncc1F)[C@](O)(Cn1cncn1)c1ccc(F)cc1F` [VORICONAZOLE], the minimum inhibitory concentration (MIC) against Nakaseomyces glabratus [10] came out at 0.25 µg/mL (≈ 0.716 µM); in the experiment on Nakaseomyces glabratus [11] it was 0.5 µg/mL (≈ 1.43 µM); with Nakaseomyces glabratus [12] it was 0.25 µg/mL (≈ 0.716 µM); with Nakaseomyces glabratus [13] it was 0.125 µg/mL (≈ 0.358 µM); in the experiment on Nakaseomyces glabratus [14] it was 0.25 µg/mL (≈ 0.716 µM).

Values taken from ChEMBL document CHEMBL1255408, “Roles of calcineurin and Crz1 in antifungal susceptibility and virulence of Candida glabrata” (2010).
